The test system of assay [1] is panel of approximately sixty human tumor cell lines. The assay is described as follows: NCI one-dose primary anticancer assay. It is filed as cell-based. Conditions: for anticancer activity in words / number of cell lines against which the compound was effective: 1 dose 10 μM; for activity at 10 µM: Homo sapiens, 60 cell, 48 h. An outline of the steps: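 NCI DTP single-dose screen on approximately sixty human tumor cell lines from nine cancer types. Test compound added at 10⁻⁵ M and cultures incubated 48 h. End point by sulforhodamine B protein staining, read spectrophotometrically. Result expressed as percent growth of treated cells relative to untreated control cells.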

For a further assay, the system named is SARS CoV Urbani. In words: microbe, parasite or virus in culture. It is filed as cell-based, SARS coronavirus. Conditions: for EC50: Severe acute respiratory syndrome coronavirus.
Assay [2] has as its system Flu A (H5N1) Duck/MN/1525/81. It is filed as cell-based.
Assay [3] deals with four strains of influenza virus. In words: Primary antiviral assay, influenza strains taken together. It is filed as cell-based.
For assay [4], the system named is Leukemia subpanel tumor cell lines. The assay is described as follows: NCI five-dose anticancer assay. Conditions: for GI50: Homo sapiens; for TGI: Leukemia subpanel average, five concentrations. It is filed as cell-based, human. An outline of the steps: (§1)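 Approximately sixty human tumor cell lines from nine cancer types, tested by the NCI DTP protocol. Test compound given at five 10-fold dilutions (100, 10, 1, 0.1, 0.01 μM) with 48 h continuous exposure. SRB protein staining read spectrophotometrically at time zero, in untreated control and in treated wells. […] MG_MID averages each parameter over all cell lines.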

The subject of assay [5] is NSC lung cancer cell lines. In words: NCI five-dose anticancer assay. It is filed as cell-based, human. Conditions: 48 h; for GI50: Homo sapiens; for TGI: NSC lung cancer subpanel average, five concentrations. An outline of the steps:
as §1

The subject of a further assay is Colon cancer cell lines. In words: NCI five-dose anticancer assay. Conditions: 48 h; for TGI: Colon cancer subpanel average, five concentrations; for GI50: Homo sapiens. It is filed as cell-based, human. In short, it runs like this: as §1
The test system of a further assay is CNS cancer cell lines. The assay is described as follows: NCI five-dose anticancer assay. It is filed as cell-based, human. Conditions: 48 h; for TGI: CNS cancer subpanel average, five concentrations; for GI50: Homo sapiens. In short, it runs like this: as §1
The subject of a further assay is Melanoma cell lines. In words: NCI five-dose anticancer assay. The settings on record: 48 h; for GI50: Homo sapiens; for TGI: Melanoma subpanel average, five concentrations. It is filed as cell-based, human. In short, it runs like this:
as §1

Assay [6] has as its system Ovarian cancer cell lines. The assay is described as follows: NCI five-dose anticancer assay. It is filed as cell-based, human. Conditions: 48 h; for GI50: Homo sapiens; for TGI: Ovarian cancer subpanel average, five concentrations. In short, it runs like this:
as §1

For the next assay, the system named is Renal cancer cell lines. The assay is described as follows: NCI five-dose anticancer assay. Conditions: 48 h; for GI50: Homo sapiens; for TGI: Renal cancer subpanel average, five concentrations. It is filed as cell-based, human. An outline of the steps:
as §1

The test system of a further assay is Breast cancer cell lines. In words: NCI five-dose anticancer assay. The settings on record: 48 h; for TGI: Breast cancer subpanel average, five concentrations. It is filed as cell-based, human. In short, it runs like this:
as §1

Assay [7] relates to panel of approximately sixty tumor cell lines. The assay is described as follows: NCI five-dose anticancer assay. It is filed as cell-based. The settings on record: Homo sapiens, read-out: GI50 MG_MID. In short, it runs like this: as §1
The subject of assay [8] is Prostate cancer cell lines. The assay is described as follows: NCI five-dose anticancer assay. It is filed as cell-based. Conditions: Homo sapiens, 48 h. An outline of the steps: as §1
Another assay has as its system MOLT-4. In words: NCI five-dose anticancer assay. It is filed as cell-based, human. Conditions: MOLT-4, Leukemia; 48 h. An outline of the steps: as §1
A further assay relates to HS 578T. The assay is described as follows: NCI five-dose anticancer assay. It is filed as cell-based, human. The settings on record: Breast cancer, 48 h. In short, it runs like this:
as §1

Where two headings read alike, the source gives them in different places.

The values below come from paper PMC7115615 (European Journal of Medicinal Chemistry, 2013).

As to `COc1ccc(C2CC(c3ccc4ccccc4c3)=NN2C2SC(=O)NC2=O)cc1` (centres unmarked) [1a, 5-[5-(4-Methoxyphenyl)-3-naphthalen-2-yl-4,5-dihydropyrazol-1-yl]-thiazolidine-2,4-dione], the “anticancer activity in words” value in [1] was “did not show any activity”. In [1] (read-out: Mean growth %), the activity at 10 µM was 102%. Besides, the activity at 10 µM in [1] (read-out: Range of growth %) fell in the range of 77.5 to 114%. In the assay on SARS CoV Urbani, this compound yielded an SI of 0 and an EC50 greater than 23.5 µM.

For the compound `O=C1NC(=O)C(N2N=C(c3ccc4ccccc4c3)CC2c2ccc(Cl)cc2)S1` (centres unmarked) [1b, 5-[5-(4-Chlorophenyl)-3-naphthalen-2-yl-4,5-dihydropyrazol-1-yl]-thiazolidine-2,4-dione], in [1], the “anticancer activity in words” value was “did not show any activity”. For the same compound, the activity at 10 µM in assay [1] (read-out: Mean growth %) was 105%. For the same compound, in assay [1] (read-out: Range of growth %), the activity at 10 µM is 74.9 to 170%. Also, in the assay with SARS CoV Urbani, the SI was found to be 0 and the EC50 was greater than 23.2 µM.

With `COc1ccc(C2CC(c3ccc4ccccc4c3)=NN2C2SC(=O)N(CC(=O)Nc3ccc(C)cc3)C2=O)cc1` (centres unmarked) [2a, 2-{5-[5-(4-Methoxyphenyl)-3-naphthalen-2-yl-4,5-dihydropyrazol-1-yl]-2,4-dioxothiazolidin-3-yl}-N-p-tolylacetamide], the “anticancer activity in words” value in assay [1] is “did not show any activity”. For the same compound, the activity at 10 µM in [1] (read-out: Mean growth %) is 99.2%; in [1] (read-out: Range of growth %) it was 76.6 to 114%. Besides, the figures for the SI (in assay [2]; in the assay with SARS CoV Urbani) were greater than 16.3 and 0, respectively. In the assay on SARS CoV Urbani, this compound had an EC50 greater than 313 µM. The “activity against other influenza strains, in words” value in assay [3] is on record as “did not have significant activity”.

As to `Cc1ccc(NC(=O)CN2C(=O)SC(N3N=C(c4ccc5ccccc5c4)CC3c3ccc(Cl)cc3)C2=O)cc1` (centres unmarked) [2b, 2-{5-[5-(4-Chlorophenyl)-3-naphthalen-2-yl-4,5-dihydropyrazol-1-yl]-2,4-dioxothiazolidin-3-yl}-N-p-tolylacetamide], in the assay on SARS CoV Urbani, the SI was determined as 0 and the EC50 was greater than 351 µM.

With `COc1ccc(NC(=O)CN2C(=O)SC(N3N=C(c4ccc5ccccc5c4)CC3c3ccc(Cl)cc3)C2=O)cc1` (centres unmarked) [2c, 2-{5-[5-(4-Chlorophenyl)-3-naphthalen-2-yl-4,5-dihydropyrazol-1-yl]-2,4-dioxothiazolidin-3-yl}-N-(4-methoxyphenyl)-acetamide], in the assay with SARS CoV Urbani, the SI stood at 0 and the EC50 was greater than 342 µM.

For the compound `COc1ccc(C2CC(c3ccc4ccccc4c3)=NN2C2SC(=O)N(CN3CCCCC3)C2=O)cc1` (centres unmarked) [3a, 5-[5-(4-Methoxyphenyl)-3-naphthalen-2-yl-4,5-dihydropyrazol-1-yl]-3-piperidin-1-ylmethylthiazolidine-2,4-dione], the activity at 10 µM was 101% in [1] (read-out: Mean growth %) and 69.5 to 113% in assay [1] (read-out: Range of growth %).

In the case of `COc1ccc(C2CC(c3ccc4ccccc4c3)=NN2C2SC(=O)N(CN3CCOCC3)C2=O)cc1` (centres unmarked) [3b, 5-[5-(4-Methoxyphenyl)-3-naphthalen-2-yl-4,5-dihydropyrazol-1-yl]-3-morpholin-4-ylmethylthiazolidine-2,4-dione], the activity at 10 µM was 99.5% in assay [1] (read-out: Mean growth %) and 67.5 to 122% in assay [1] (read-out: Range of growth %).

As to `COc1ccc(C2CC(c3ccc4ccccc4c3)=NN2C2SC(=O)N(CN3CCN(C(C)=O)CC3)C2=O)cc1` (centres unmarked) [3c, 3-(4-Acetylpiperazin-1-ylmethyl)-5-[5-(4-methoxyphenyl)-3-naphthalen-2-yl-4,5-dihydro-pyrazol-1-yl]-thiazolidine-2,4-dione], the activity at 10 µM is 101% in [1] (read-out: Mean growth %) and 82.2 to 126% in assay [1] (read-out: Range of growth %).

As to `COc1ccc(C2CC(c3ccc4ccccc4c3)=NN2C2SC(=O)N(CN3CCN(Cc4ccccc4)CC3)C2=O)cc1` (centres unmarked) [3d, 3-(4-Benzylpiperazin-1-ylmethyl)-5-[5-(4-methoxyphenyl)-3-naphthalen-2-yl-4,5-dihydropyrazol-1-yl]-thiazolidine-2,4-dione], the activity at 10 µM was 103% in assay [1] (read-out: Mean growth %) and 74.5 to 127% in [1] (read-out: Range of growth %).

In the assay on SARS CoV Urbani, `CCN1CCN(CN2C(=O)SC(N3N=C(c4ccc5ccccc5c4)CC3c3ccc(Cl)cc3)C2=O)CC1` (centres unmarked) [3e, 5-[5-(4-Chlorophenyl)-3-naphthalen-2-yl-4,5-dihydropyrazol-1-yl]-3-(4-ethylpiperazin-1-ylmethyl)-thiazolidine-2,4-dione] gave an SI of 0 and an EC50 greater than 16.8 µM.

`CC(=O)N1CCN(CN2C(=O)SC(N3N=C(c4ccc5ccccc5c4)CC3c3ccc(Cl)cc3)C2=O)CC1` (centres unmarked) [3f, 3-(4-Acetylpiperazin-1-ylmethyl)-5-[5-(4-chlorophenyl)-3-naphthalen-2-yl-4,5-dihydropyrazol-1-yl]-thiazolidine-2,4-dione]: the “anticancer activity in words” value in assay [1] is on record as “did not show any activity”. In addition, the results for the activity at 10 µM in [1] (read-out: Mean growth %) and in assay [1] (read-out: Range of growth %) were 102% and 76.4 to 131%, respectively.

Turning to `COc1ccc(C2CC(c3ccccc3)=NN2C(=O)/C=C2\SC(=O)NC2=O)cc1` (centres unmarked) [4a, 5-{2-[5-(4-Methoxyphenyl)-3-phenyl-4,5-dihydropyrazol-1-yl]-2-oxoethylidene}-thiazolidine-2,4-dione], the “anticancer activity in words” value in assay [1] is recorded as “moderately effective against few cell lines”. The activity at 10 µM in assay [1] (read-out: Mean growth %) was 96.6%; in assay [1] (read-out: Range of growth %) it was 39.1 to 147%.

Turning to `COc1ccc(C2=NN(C(=O)/C=C3\SC(=O)NC3=O)C(c3ccccc3O)C2)cc1` (centres unmarked) [4d, 5-{2-[5-(2-Hydroxyphenyl)-3-(4-methoxyphenyl)-4,5-dihydropyrazol-1-yl]-2-oxoethylidene}-thiazolidine-2,4-dione], in assay [1], the “number of cell lines against which the compound was effective” value is 12 cell lines. The results for the activity at 10 µM in assay [1] (read-out: Mean growth %) and in assay [1] (read-out: Range of growth %) were 60.1% and -27.3 to 160%, respectively. For the same compound, the GI50 was 3.28 µM in assay [4] (48 h); 2.12 to 4.58 µM in [4] (read-out: GI50 values range); 7.91 µM in [5]; 5.73 µM with Colon cancer cell lines; 7.57 µM in the assay with CNS cancer cell lines; 8.07 µM in the assay with Melanoma cell lines. Further, the 50% growth inhibitory concentration (GI50) is 11.4 µM in assay [6], 8.13 µM in the assay with Renal cancer cell lines, 6.5 µM in the assay with Breast cancer cell lines (Homo sapiens) and 7.02 µM in assay [7]. In addition, the TGI amounted to 25.31 µM in assay [4] (48 h); 42.06 µM in [5]; 21.01 µM in the assay with Colon cancer cell lines; 24.10 µM with CNS cancer cell lines; 28.21 µM with Melanoma cell lines; 79.20 µM in [6]. Also, the TGI amounted to 44.04 µM in the assay on Renal cancer cell lines and 47.30 µM in the assay on Breast cancer cell lines.

`COc1ccc(C2CC(c3ccc4ccccc4c3)=NN2C(=O)/C=C2\SC(=O)NC2=O)cc1` (centres unmarked) [4e, 5-{2-[5-(4-Methoxyphenyl)-3-naphthalen-2-yl-4,5-dihydropyrazol-1-yl]-2-oxoethylidene}-thiazolidine-2,4-dione]: the “anticancer activity in words” value in [1] is listed as “did not show any activity”. In addition, the activity at 10 µM in assay [1] (read-out: Mean growth %) was 99.7%; in [1] (read-out: Range of growth %), 78.7 to 132%.

Take `O=C1NC(=O)/C(=C/C(=O)N2N=C(c3ccc4ccccc4c3)CC2c2ccc(Cl)cc2)S1` (centres unmarked) [4f, 5-{2-[5-(4-Chlorophenyl)-3-naphthalen-2-yl-4,5-dihydropyrazol-1-yl]-2-oxoethylidene}-thiazolidine-2,4-dione]: the “number of cell lines against which the compound was effective” value in [1] stood at 18 cell lines. Further, the activity at 10 µM in assay [1] (read-out: Mean growth %) was 51%; in [1] (read-out: Range of growth %), -5.27 to 109%. Besides, the GI50 was 1.64 to 3.2 µM in [4] (read-out: GI50 values range); 3.52 µM in assay [5]; 3.53 µM in the assay with Colon cancer cell lines; 4.09 µM in the assay with CNS cancer cell lines; 4.08 µM in the assay with Melanoma cell lines; 9.79 µM in assay [6]. Further, the GI50 in the assay with Renal cancer cell lines amounted to 4.66 µM; in assay [8], 4.61 µM; in assay [7] it was 4.38 µM. The concentration for total growth inhibition (TGI) amounted to 7.38 µM in assay [4] (48 h); 61.59 µM in [5]; 63.20 µM with Colon cancer cell lines; 31.99 µM with CNS cancer cell lines; 45.88 µM in the assay on Melanoma cell lines; 79.83 µM in assay [6]. Besides, the total growth inhibition concentration (TGI) turned out to be 53.25 µM in the assay on Renal cancer cell lines, 15.85 µM in the assay on Breast cancer cell lines, 7.41 µM in the assay with MOLT-4 and 8.26 µM in the assay on HS 578T.

On to `COc1ccc(NC(=O)CN2C(=O)S/C(=C\C(=O)N3N=C(c4ccc5ccccc5c4)CC3c3ccc(OC)cc3)C2=O)cc1` (centres unmarked) [5d, N-(4-Methoxyphenyl)-2-(5-{2-[5-(4-methoxyphenyl)-3-naphthalen-2-yl-4,5-dihydropyrazol-1-yl]-2-oxoethylidene}-2,4-dioxothiazolidin-3-yl)-acetamide], for which the “anticancer activity in words” value in [1] is “did not show any activity”. The activity at 10 µM in assay [1] (read-out: Mean growth %) was 98%; in [1] (read-out: Range of growth %), 74.7 to 119%.
